# How the values were obtained:
# Acinetobacter baumannii [1] = assay: Antibacterial activity against Acinetobacter baumannii ATCC BAA 1793 clinical isolate after 18 hrs by broth microdilution method; type: functional; conditions: ATCC BAA 1793, 18 h
# Acinetobacter baumannii [2] = assay: Antibacterial activity against Acinetobacter baumannii ATCC 17961 clinical isolate after 18 hrs by broth microdilution method; type: functional; conditions: ATCC 17961, 18 h
# Acinetobacter baumannii [3] = assay: Antibacterial activity against Acinetobacter baumannii ATCC 17978 transfected with pNT255:ADC-1 after 18 hrs by broth microdilution method; type: functional; conditions: ATCC 17978, 18 h
# Acinetobacter baumannii [4] = assay: Antibacterial activity against Acinetobacter baumannii ATCC BAA 1800 clinical isolate after 18 hrs by broth microdilution method; type: functional; conditions: ATCC BAA 1800, 18 h
# Acinetobacter baumannii [5] = assay: Antibacterial activity against Acinetobacter baumannii ATCC BAA 1797 clinical isolate after 18 hrs by broth microdilution method; type: functional; conditions: ATCC BAA 1797, 18 h
# Escherichia coli = assay: Antibacterial activity against Escherichia coli DC0 after 18 hrs by broth microdilution method; type: functional; conditions: DC0, 18 h
# Pseudomonas aeruginosa [6] = assay: Antibacterial activity against wild type Pseudomonas aeruginosa KW799 after 18 hrs by broth microdilution method; type: functional; conditions: KW799, 18 h
# Acinetobacter baumannii [7] = assay: Antibacterial activity against Acinetobacter baumannii ATCC 17978 transfected with pNT255 after 18 hrs by broth microdilution method; type: functional; conditions: ATCC 17978, 18 h
# Acinetobacter baumannii [8] = assay: Antibacterial activity against Acinetobacter baumannii ATCC 17978 after 18 hrs by broth microdilution method; type: functional; conditions: ATCC 17978, 18 h
# Pseudomonas aeruginosa [9] = assay: Antibacterial activity against Pseudomonas aeruginosa by broth microdilution method; type: functional
# Pseudomonas aeruginosa [10] = assay: Antibacterial activity against Pseudomonas aeruginosa ATCC 27853 by broth microdilution method; type: functional
# Pseudomonas aeruginosa [11] = assay: Antibacterial activity against Pseudomonas aeruginosa PAO1 ATCC […] by broth microdilution method; type: functional
# Beta-lactamase = Beta-lactamase (Acinetobacter baumannii, UniProt Q9L4R5); assay: Drug metabolism assessed as Acinetobacter baumannii ADC-1-mediated (S)-N-((3-(3-Fluoro-4-(4-glycylpiperazin-1-yl)phenyl)-2-oxooxazolidin-5-yl)methyl)acetamide release at 20 uM after 40 mins by LC/MS method; type: ADME
# In short: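 Purified ADC-1 β-lactamase (expressed as described earlier) […] with 20 μM conjugate in 50 mM sodium phosphate, pH 7.4, 1% DMSO final, room temperature, 40 min. Release of the oxazolidinone followed by LC/MS. Controls run under the same conditions: conjugate alone (20 μM) and enzyme alone (1 μM).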
SMILES,MIC (Acinetobacter baumannii [1]),MIC (Acinetobacter baumannii [2]),MIC (Acinetobacter baumannii [3]),MIC (Acinetobacter baumannii [4]),MIC (Acinetobacter baumannii [5]),MIC (Escherichia coli),MIC (Pseudomonas aeruginosa [6]),MIC (Acinetobacter baumannii [7]),MIC (Acinetobacter baumannii [8]),MIC (Pseudomonas aeruginosa [9]),MIC (Pseudomonas aeruginosa [10]),MIC (Pseudomonas aeruginosa [11]),Drug metabolism (Beta-lactamase)
CC(=O)NC[C@H]1CN(c2ccc(N3CCN(C(=O)CNC(=O)OCC4=C(C(=O)O)N5C(=O)[C@@H](NC(=O)C(NC(=O)CN(CCCCNC(=O)c6cccc(O)c6O)C(=O)c6cccc(O)c6O)c6ccccc6)[C@H]5SC4)CC3)c(F)c2)C(=O)O1 (stereo partly specified),0.8 to 16 µM,0.8 µM,6 µM,0.8 µM,6.25 µM,< 0.025 µM,0.2 to 0.4 µM,0.4 µM,0.4 µM,–,–,–,Metabolite_Detected
CC(=O)NC[C@H]1CN(c2ccc(N3CCN(C(=O)CNC(=O)OCC4=C(C(=O)O)N5C(=O)[C@@H](NC(=O)C(N)c6ccccc6)[C@H]5SC4)CC3)c(F)c2)C(=O)O1 (stereo partly specified),> 50 µM,> 50 µM,> 50 µM,> 50 µM,> 50 µM,> 50 µM,> 50 µM,> 50 µM,> 50 µM,–,–,–,–
CC(=O)OCC1=C(C(=O)O)N2C(=O)[C@@H](NC(=O)C(N)c3ccccc3)[C@H]2SC1 (stereo partly specified),> 50 µM,> 50 µM,> 50 µM,> 50 µM,> 50 µM,50 µM,> 50 µM,> 50 µM,> 50 µM,–,–,–,–
CC(=O)NC[C@H]1CN(c2ccc(N3CCN(C(=O)CO)CC3)c(F)c2)C(=O)O1 [EPEREZOLID],–,–,> 50 µM,–,–,–,–,> 50 µM,> 50 µM,–,–,–,–

# Now from value to compound, other results behind:
MIC (Acinetobacter baumannii [1]),MIC (Acinetobacter baumannii [2]),MIC (Acinetobacter baumannii [3]),MIC (Acinetobacter baumannii [4]),MIC (Acinetobacter baumannii [5]),MIC (Escherichia coli),MIC (Pseudomonas aeruginosa [6]),MIC (Acinetobacter baumannii [7]),MIC (Acinetobacter baumannii [8]),MIC (Pseudomonas aeruginosa [9]),MIC (Pseudomonas aeruginosa [10]),MIC (Pseudomonas aeruginosa [11]),SMILES,Drug metabolism (Beta-lactamase)
> 50 µM,> 50 µM,> 50 µM,> 50 µM,> 50 µM,> 50 µM,> 50 µM,> 50 µM,> 50 µM,–,–,–,CC(=O)NC[C@H]1CN(c2ccc(N3CCN(C(=O)CNC(=O)CN(CCCCNC(=O)c4cccc(O)c4O)C(=O)c4cccc(O)c4O)CC3)c(F)c2)C(=O)O1,–
–,–,–,–,–,–,–,–,–,0.02 to 0.16 µM,–,–,CC(=O)Oc1cccc(C(=O)NCCCCN(CC(=O)N[C@@H](C(=O)N[C@@H]2C(=O)N3[C@@H]2SC(C)(C)[C@@H]3C(=O)O)c2ccc(O)cc2)C(=O)c2cccc(OC(C)=O)c2OC(C)=O)c1OC(C)=O,–
–,–,–,–,–,–,–,–,–,–,0.024 µM,> 100 µM,CC(O)C(NCC(=O)NC(=O)C(CCCNC(=O)CCCCCCCCC(=O)NC(C(=O)N[C@@H]1C(=O)N2[C@@H]1SC(C)(C)[C@@H]2C(=O)O)c1ccccc1)NC(=O)C(CCCN(O)C=O)NC(=O)C(CO)NC(=O)C1CCN=C2C(NC(=O)CCC(N)=O)=Cc3cc(O)c(O)cc3N21)C(=O)NC(CO)C(=O)NC1CCCN(O)C1=O (stereo partly specified),–
12.5 µM,0.8 µM,> 50 µM,25 µM,> 50 µM,< 0.025 µM,0.4 µM,0.4 µM,0.4 µM,–,–,–,CC(=O)OCC1=C(C(=O)O)N2C(=O)[C@@H](NC(=O)C(NC(=O)CN(CCCCNC(=O)c3cccc(O)c3O)C(=O)c3cccc(O)c3O)c3ccccc3)[C@H]2SC1 (stereo partly specified),–
> 50 µM,> 50 µM,> 500 µM,> 50 µM,> 50 µM,> 50 µM,> 50 µM,> 500 µM,> 500 µM,–,–,–,CC(=O)NC[C@H]1CN(c2ccc(N3CCN(C(=O)CN)CC3)c(F)c2)C(=O)O1,–

# From ChEMBL document CHEMBL4177749, “A Synthetic Dual Drug Sideromycin Induces Gram-Negative Bacteria To Commit Suicide with a Gram-Positive Antibiotic” (J Med Chem, 2018)
